Test results as given in ChEMBL document CHEMBL1142492 (J Med Chem, 2008).

Assays:
[1] = target: D(1A) dopamine receptor (Homo sapiens) (UniProt P21728); experiment: Inhibition of human dopamine D1 receptor at 3 uM
[2] = target: T1, Epidermal growth factor receptor (Homo sapiens) (UniProt P04626+P00533+Q15303+P21860); experiment: Inhibition of EGFR L747-T751del,Sins mutant at 3 uM; format: protein assay
[3] = target: Serine/threonine-protein kinase Chk1 (Homo sapiens) (UniProt O14757); experiment: Inhibition of CHEK1 at 3 uM
[4] = species: Rattus norvegicus; conditions: 3 uM
[5] = target: Serine/threonine-protein kinase 35 (Homo sapiens) (UniProt Q8TDR2); experiment: Inhibition of STK35 at 3 uM
[6] = target: Muscarinic acetylcholine receptor M3 (Homo sapiens) (UniProt P20309); experiment: Inhibition of human muscarinic M3 receptor at 3 uM
[7] = target: SRSF protein kinase 1 (Homo sapiens) (UniProt Q96SB4); experiment: Inhibition of SRPK1 at 3 uM
[8] = target: Serine/threonine-protein kinase DCLK3 (Homo sapiens) (UniProt Q9C098); experiment: Inhibition of DCAMKL3 at 3 uM
[9] = target: Tyrosine-protein kinase ITK/TSK (Homo sapiens) (UniProt Q08881); experiment: Inhibition of ITK at 3 uM
Chain of Tyrosine-protein kinase ITK/TSK (Homo sapiens) (Q08881 whole entry): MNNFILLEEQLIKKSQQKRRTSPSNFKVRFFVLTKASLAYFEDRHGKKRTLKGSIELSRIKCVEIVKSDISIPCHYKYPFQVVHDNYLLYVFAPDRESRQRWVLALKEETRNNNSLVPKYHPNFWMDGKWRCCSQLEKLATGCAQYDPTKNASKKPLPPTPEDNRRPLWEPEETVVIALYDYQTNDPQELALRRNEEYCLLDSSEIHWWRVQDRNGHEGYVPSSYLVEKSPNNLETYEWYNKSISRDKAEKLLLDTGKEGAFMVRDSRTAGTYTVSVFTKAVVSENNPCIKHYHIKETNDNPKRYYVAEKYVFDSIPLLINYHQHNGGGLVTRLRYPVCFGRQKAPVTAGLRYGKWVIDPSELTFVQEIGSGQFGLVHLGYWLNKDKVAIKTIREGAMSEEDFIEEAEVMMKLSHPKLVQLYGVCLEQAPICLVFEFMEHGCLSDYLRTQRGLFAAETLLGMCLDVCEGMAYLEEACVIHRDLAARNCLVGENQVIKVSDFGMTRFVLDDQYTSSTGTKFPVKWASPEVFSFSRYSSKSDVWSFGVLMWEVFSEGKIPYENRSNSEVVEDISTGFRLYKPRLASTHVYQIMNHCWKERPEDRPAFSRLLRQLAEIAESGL

[10] = target: Interferon-induced, double-stranded RNA-activated protein kinase (Homo sapiens) (UniProt P19525); experiment: Inhibition of PRKR at 3 uM
Chain of Interferon-induced, double-stranded RNA-activated protein kinase (Homo sapiens) (P19525 whole entry): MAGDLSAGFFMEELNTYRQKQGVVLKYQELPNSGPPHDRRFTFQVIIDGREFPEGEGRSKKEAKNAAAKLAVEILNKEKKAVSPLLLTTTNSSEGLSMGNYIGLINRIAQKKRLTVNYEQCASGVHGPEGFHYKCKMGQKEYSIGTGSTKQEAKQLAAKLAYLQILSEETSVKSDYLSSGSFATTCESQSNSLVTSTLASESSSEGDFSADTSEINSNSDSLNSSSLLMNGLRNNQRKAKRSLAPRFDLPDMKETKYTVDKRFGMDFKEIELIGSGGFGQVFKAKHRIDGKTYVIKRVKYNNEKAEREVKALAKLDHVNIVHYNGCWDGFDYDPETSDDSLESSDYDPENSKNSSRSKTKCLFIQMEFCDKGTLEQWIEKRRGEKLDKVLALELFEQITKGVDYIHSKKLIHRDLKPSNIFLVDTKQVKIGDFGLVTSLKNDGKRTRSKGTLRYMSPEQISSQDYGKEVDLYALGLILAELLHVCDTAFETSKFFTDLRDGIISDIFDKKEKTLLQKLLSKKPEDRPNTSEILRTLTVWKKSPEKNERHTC

[11] = target: Glycogen synthase kinase-3 beta (Homo sapiens) (UniProt P49841); experiment: Inhibition of GSK3B at 3 uM
[12] = target: Pyroglutamylated RF-amide peptide receptor (Homo sapiens) (UniProt Q96P65); experiment: Inhibition of human GPR103 at 3 uM
Chain of Pyroglutamylated RF-amide peptide receptor (Homo sapiens) (Q96P65 whole entry): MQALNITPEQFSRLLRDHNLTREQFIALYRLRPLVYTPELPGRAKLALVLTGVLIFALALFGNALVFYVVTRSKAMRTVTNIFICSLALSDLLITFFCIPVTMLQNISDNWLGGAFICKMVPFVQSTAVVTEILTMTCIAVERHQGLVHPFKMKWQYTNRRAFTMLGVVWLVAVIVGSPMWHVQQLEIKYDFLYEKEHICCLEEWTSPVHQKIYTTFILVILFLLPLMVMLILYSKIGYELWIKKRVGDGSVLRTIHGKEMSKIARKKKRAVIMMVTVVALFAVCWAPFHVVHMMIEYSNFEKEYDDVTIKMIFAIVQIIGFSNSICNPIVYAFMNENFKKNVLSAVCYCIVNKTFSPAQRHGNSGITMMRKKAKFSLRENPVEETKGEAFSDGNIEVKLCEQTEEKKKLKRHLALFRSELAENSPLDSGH
Method in brief: (§1)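 Counter-screen binding/enzyme panel at single 3 μM, n=2; results as percent inhibition. Species per target as listed (rat NMDA, GABAA sites; human receptors, transporters; rabbit ACE).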

[13] = target: Glycogen synthase kinase-3 alpha (Homo sapiens) (UniProt P49840); experiment: Inhibition of GSK3A at 3 uM
[14] = target: Dual specificity protein kinase CLK3 (Homo sapiens) (UniProt P49761); experiment: Inhibition of CLK3 at 3 uM
[15] = target: Tyrosine-protein kinase Lyn (Homo sapiens) (UniProt P07948); experiment: Inhibition of LYN at 3 uM
[16] = target: T1, Epidermal growth factor receptor (Homo sapiens); experiment: Inhibition of EGFR L747-E749del,A750P mutant at 3 uM; format: protein assay
[17] = target: Protein-tyrosine kinase 6 (Homo sapiens) (UniProt Q13882); experiment: Inhibition of PTK6 at 3 uM
[18] = target: Beta-2 adrenergic receptor (Homo sapiens) (UniProt P07550); experiment: Inhibition of human adrenergic beta2 receptor at 3 uM; method in brief: as §1
[19] = target: Bone morphogenetic protein receptor type-1B (Homo sapiens) (UniProt O00238); experiment: Inhibition of BMPR1B at 3 uM
[20] = target: Leukocyte tyrosine kinase receptor (Homo sapiens) (UniProt P29376); experiment: Inhibition of LTK at 3 uM
[21] = target: Mitogen-activated protein kinase kinase kinase 4 (Homo sapiens) (UniProt Q9Y6R4); experiment: Inhibition of MAP3K4 at 3 uM
[22] = target: Serine/threonine-protein kinase 26 (Homo sapiens) (UniProt Q9P289); experiment: Inhibition of MST4 at 3 uM
[23] = target: Serine/threonine-protein kinase N2 (Homo sapiens) (UniProt Q16513); experiment: Inhibition of PKN2 at 3 uM
Chain of Serine/threonine-protein kinase N2 (Homo sapiens) (Q16513 whole entry, looked up): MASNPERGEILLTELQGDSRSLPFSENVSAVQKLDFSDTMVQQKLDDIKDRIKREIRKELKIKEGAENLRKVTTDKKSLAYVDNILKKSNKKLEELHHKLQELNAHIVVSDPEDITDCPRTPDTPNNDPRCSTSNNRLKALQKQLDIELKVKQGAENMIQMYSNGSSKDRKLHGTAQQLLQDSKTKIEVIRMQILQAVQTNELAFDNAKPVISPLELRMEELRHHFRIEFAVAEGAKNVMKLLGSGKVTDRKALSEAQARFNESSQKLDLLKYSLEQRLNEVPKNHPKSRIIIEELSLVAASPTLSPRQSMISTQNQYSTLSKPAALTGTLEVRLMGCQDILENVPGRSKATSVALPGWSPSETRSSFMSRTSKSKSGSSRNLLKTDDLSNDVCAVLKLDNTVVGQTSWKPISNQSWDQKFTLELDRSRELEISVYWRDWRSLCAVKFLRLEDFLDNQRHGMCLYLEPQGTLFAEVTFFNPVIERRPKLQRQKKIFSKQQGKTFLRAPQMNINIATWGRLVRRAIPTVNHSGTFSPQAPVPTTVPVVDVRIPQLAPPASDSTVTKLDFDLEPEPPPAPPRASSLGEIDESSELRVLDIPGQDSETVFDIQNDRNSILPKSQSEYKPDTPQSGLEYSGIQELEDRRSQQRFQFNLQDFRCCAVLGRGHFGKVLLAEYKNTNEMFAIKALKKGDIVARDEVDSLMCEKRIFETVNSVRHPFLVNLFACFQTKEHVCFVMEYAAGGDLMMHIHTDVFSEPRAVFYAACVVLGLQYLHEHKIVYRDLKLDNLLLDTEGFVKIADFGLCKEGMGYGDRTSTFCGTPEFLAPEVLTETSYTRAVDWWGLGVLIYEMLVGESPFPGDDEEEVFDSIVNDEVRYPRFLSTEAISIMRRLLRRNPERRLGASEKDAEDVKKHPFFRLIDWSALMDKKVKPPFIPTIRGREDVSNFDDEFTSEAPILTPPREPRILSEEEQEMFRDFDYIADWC

[24] = target: Mitogen-activated protein kinase kinase kinase kinase 1 (Homo sapiens) (UniProt Q92918); experiment: Inhibition of MAP4K1 at 3 uM
[25] = target: Cyclin-dependent kinase 8 (Homo sapiens) (UniProt P49336); experiment: Inhibition of CDK8 at 3 uM
[26] = target: Hepatocyte growth factor receptor (Homo sapiens) (UniProt P08581); experiment: Inhibition of MET at 3 uM
[27] = target: Pro-epidermal growth factor (Homo sapiens) (UniProt P01133); experiment: Inhibition of human EGF at 3 uM; method in brief: as §1
[28] = target: Serine/threonine-protein kinase tousled-like 2 (Homo sapiens) (UniProt Q86UE8); experiment: Inhibition of TLK2 at 3 uM
[29] = target: Alpha-2A adrenergic receptor (Homo sapiens) (UniProt P08913); experiment: Inhibition of human adrenergic alpha2A receptor at 3 uM
[30] = target: Gamma-aminobutyric acid receptor subunit alpha-1 (Rattus norvegicus) (UniProt P62813); experiment: Displacement of muscimol from rat GABAA1 receptor at 3 uM; method in brief: as §1
[31] = target: Phosphorylase b kinase gamma catalytic chain, skeletal muscle/heart isoform (Homo sapiens) (UniProt Q16816); experiment: Inhibition of PHKG1 at 3 uM
[32] = target: Serine/threonine-protein kinase pim-2 (Homo sapiens) (UniProt Q9P1W9); experiment: Inhibition of PIM2 at 3 uM
[33] = target: hERG (KCNH2) (Homo sapiens, UniProt Q12809); experiment: Inhibition of human ERG at 3 uM; method in brief: as §1
[34] = target: Prostaglandin E2 receptor EP4 subtype (Homo sapiens) (UniProt P35408); experiment: Inhibition of human prostanoid EP4 receptor at 3 uM; method in brief: as §1
Chain of Prostaglandin E2 receptor EP4 subtype (Homo sapiens) (P35408 whole entry): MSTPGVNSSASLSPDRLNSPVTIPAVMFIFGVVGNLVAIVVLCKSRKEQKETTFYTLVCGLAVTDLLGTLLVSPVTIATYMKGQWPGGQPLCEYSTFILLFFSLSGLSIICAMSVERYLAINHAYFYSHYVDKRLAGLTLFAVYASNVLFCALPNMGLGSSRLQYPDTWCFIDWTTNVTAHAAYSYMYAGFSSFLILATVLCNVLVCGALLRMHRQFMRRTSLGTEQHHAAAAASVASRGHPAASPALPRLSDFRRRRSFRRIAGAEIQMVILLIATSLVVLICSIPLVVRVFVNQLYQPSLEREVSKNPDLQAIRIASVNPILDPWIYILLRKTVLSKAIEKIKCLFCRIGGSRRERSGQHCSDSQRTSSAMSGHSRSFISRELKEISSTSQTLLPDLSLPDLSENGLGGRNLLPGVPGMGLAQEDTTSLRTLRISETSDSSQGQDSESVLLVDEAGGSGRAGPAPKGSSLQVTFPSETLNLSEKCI

[35] = target: Interleukin-1 receptor-associated kinase 3 (Homo sapiens) (UniProt Q9Y616); experiment: Inhibition of IRAK3 at 3 uM
Chain of Interleukin-1 receptor-associated kinase 3 (Homo sapiens) (Q9Y616 whole entry): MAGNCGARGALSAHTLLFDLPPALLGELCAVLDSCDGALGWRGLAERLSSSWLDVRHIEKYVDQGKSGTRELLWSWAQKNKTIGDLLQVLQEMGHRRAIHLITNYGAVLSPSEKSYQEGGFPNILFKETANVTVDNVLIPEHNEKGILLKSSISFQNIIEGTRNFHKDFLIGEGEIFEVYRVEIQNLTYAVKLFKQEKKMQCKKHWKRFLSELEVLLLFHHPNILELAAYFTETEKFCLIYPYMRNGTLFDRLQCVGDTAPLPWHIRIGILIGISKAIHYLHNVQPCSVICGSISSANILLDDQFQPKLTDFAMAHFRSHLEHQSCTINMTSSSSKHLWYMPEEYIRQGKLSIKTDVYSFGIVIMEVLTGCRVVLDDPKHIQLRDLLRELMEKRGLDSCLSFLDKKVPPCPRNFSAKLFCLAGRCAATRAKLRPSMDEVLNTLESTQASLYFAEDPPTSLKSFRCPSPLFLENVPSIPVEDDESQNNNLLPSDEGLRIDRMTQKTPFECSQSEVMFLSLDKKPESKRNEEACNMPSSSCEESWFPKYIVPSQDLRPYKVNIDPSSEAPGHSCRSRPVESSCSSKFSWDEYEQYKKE

[36] = target: Beta-1 adrenergic receptor (Homo sapiens) (UniProt P08588); experiment: Inhibition of human adrenergic beta-1 receptor at 3 uM; method in brief: as §1
[37] = target: TRAF2 and NCK-interacting protein kinase (Homo sapiens) (UniProt Q9UKE5); experiment: Inhibition of TNIK at 3 uM
[38] = target: MAP/microtubule affinity-regulating kinase 4 (Homo sapiens) (UniProt Q96L34); experiment: Inhibition of MARK4 at 3 uM
Chain of MAP/microtubule affinity-regulating kinase 4 (Homo sapiens) (Q96L34 whole entry): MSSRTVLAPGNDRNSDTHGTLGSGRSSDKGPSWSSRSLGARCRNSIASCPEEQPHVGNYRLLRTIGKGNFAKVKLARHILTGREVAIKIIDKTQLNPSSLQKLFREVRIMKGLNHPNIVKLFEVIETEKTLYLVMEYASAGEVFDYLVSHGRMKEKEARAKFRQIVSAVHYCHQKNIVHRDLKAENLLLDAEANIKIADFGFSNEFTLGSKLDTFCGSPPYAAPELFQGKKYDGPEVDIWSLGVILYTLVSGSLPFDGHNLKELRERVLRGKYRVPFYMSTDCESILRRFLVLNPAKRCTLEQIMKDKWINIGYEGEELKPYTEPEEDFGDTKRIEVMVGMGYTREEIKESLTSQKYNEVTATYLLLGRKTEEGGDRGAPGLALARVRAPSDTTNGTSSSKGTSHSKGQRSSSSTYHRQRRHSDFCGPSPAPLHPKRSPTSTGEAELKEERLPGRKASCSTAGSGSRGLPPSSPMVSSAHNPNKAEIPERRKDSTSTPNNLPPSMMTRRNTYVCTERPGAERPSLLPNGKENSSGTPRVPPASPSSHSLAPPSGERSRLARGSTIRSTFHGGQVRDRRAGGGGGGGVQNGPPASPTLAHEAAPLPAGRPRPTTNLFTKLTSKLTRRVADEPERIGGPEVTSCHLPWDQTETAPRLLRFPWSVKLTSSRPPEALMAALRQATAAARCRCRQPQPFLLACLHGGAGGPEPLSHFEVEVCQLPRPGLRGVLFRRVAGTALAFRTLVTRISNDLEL

[39] = target: Serine/threonine-protein kinase PAK 5 (Homo sapiens) (UniProt Q9P286); experiment: Inhibition of PAK7/PAK5 at 3 uM
[40] = target: Dual specificity mitogen-activated protein kinase kinase 4 (Homo sapiens) (UniProt P45985); experiment: Inhibition of MEK4 at 3 uM
[41] = target: Serine/threonine-protein kinase D3 (Homo sapiens) (UniProt O94806); experiment: Inhibition of PRKD3 at 3 uM
[42] = target: Insulin receptor (Homo sapiens) (UniProt P06213); experiment: Inhibition of INSR at 3 uM
[43] = target: CYP2D6 (Homo sapiens, UniProt P10635); experiment: Inhibition of human CYP2D6 at 10 uM; format: ADME
[44] = target: Serine/threonine-protein kinase 36 (Homo sapiens) (UniProt Q9NRP7); experiment: Inhibition of STK36 at 3 uM
[45] = target: MAP/microtubule affinity-regulating kinase 3 (Homo sapiens) (UniProt P27448); experiment: Inhibition of MARK3 at 3 uM
[46] = target: Inhibitor of nuclear factor kappa-B kinase subunit epsilon (Homo sapiens) (UniProt Q14164); experiment: Inhibition of IKK-epsilon at 3 uM
[47] = target: Serine/threonine-protein kinase 38-like (Homo sapiens) (UniProt Q9Y2H1); experiment: Inhibition of NDR2 at 3 uM

Chain of D(1A) dopamine receptor (Homo sapiens) (P21728 whole entry): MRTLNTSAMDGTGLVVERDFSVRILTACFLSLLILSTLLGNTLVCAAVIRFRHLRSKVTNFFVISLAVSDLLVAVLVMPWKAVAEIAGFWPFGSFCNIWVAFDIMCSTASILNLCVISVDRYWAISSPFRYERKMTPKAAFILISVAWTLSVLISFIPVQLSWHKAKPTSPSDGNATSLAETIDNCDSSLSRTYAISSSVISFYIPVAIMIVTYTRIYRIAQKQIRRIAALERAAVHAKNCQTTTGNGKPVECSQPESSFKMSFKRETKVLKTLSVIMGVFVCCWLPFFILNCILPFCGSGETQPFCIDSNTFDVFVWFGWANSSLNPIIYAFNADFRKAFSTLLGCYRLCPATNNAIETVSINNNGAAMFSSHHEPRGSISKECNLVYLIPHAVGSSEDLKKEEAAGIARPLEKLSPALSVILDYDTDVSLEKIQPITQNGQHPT

`CN(C)CCOc1cc(-c2cn[nH]c2)ccc1NC(=O)C1COc2ccccc2O1` (configuration not stated) [SR-3677] was tested, and the inhibition [1] was 17%, the inhibition [2] was < 10% and the inhibition [3] was < 10%. The inhibition [4] was -4%, the inhibition [5] was < 10% and the inhibition [6] was 3%. For the same molecule, the inhibition [7] was < 10%, the inhibition [8] was < 10% and the inhibition [9] was < 10%. The inhibition [10] was < 10%, the inhibition [11] was < 10% and the inhibition [12] was 25%. For the same molecule, the inhibition [13] was < 10%, the inhibition [14] was < 10% and the inhibition [15] was < 10%. For the same molecule, the inhibition [16] was < 10%, the inhibition [17] was < 10% and the inhibition [18] was 19%. For the same molecule, the inhibition [19] was < 10%, the inhibition [20] was < 10% and the inhibition [21] was < 10%. For the same molecule, the inhibition [22] was < 10%, the inhibition [23] was < 10% and the inhibition [24] was < 10%. The inhibition [25] was < 10%, the inhibition [26] was < 10% and the inhibition [27] was -1%. The inhibition [28] was < 10%, the inhibition [29] was 76% and the inhibition [30] was 5%. The inhibition [31] was < 10%, the inhibition [32] was < 10% and the inhibition at 3 µM [33] was 31%. For the same molecule, the inhibition [34] was 5%, the inhibition [35] was < 10% and the inhibition [36] was 43%. The inhibition [37] was < 10%, the inhibition [38] was < 10% and the inhibition [39] was < 10%. For the same molecule, the inhibition [40] was < 10%, the inhibition [41] was < 10% and the inhibition [42] was < 10%. For the same molecule, the inhibition at 10 µM [43] was 75%, the inhibition [44] was < 10% and the inhibition [45] was < 10%. The inhibition [46] was < 10% and the inhibition [47] was < 10%.
